Assay [1] concerns the target Acetylcholinesterase (Anopheles gambiae) (UniProt Q869C3). The experiment in a line: Inhibition of Anopheles gambiae recombinant AChE1 expressed in baculovirus infected insect Sf9 cells at 50 uM using acetylthiocholine iodide as substrate measured over 60 secs by Ellman assay relative to control. The method in brief: (§1)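 Single-concentration HTS with secreted, non-purified Sf-9-expressed mosquito AChE1 in growth medium. Assay in 0.1 M phosphate buffer pH 7.4 with 0.2 mM DTNB and 1 mM acetylthiocholine iodide. Compounds were tested at a final 50 µM from DMSO stocks. The A412 slope was read over 60 s. Activity was expressed relative to the mean of eight uninhibited control wells per plate.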
On the technique in general: DTNB colorimetry detects thiols as they appear.

Assay [2] in a line: Inhibition of Aedes aegypti recombinant AChE1 expressed in baculovirus infected insect Sf9 cells at 50 uM using acetylthiocholine iodide as substrate measured over 60 secs by Ellman assay relative to control. The method in brief:
as §1

Assay [3] has as its target Acetylcholinesterase (Anopheles gambiae, UniProt Q869C3). The experiment in a line: Inhibition of Anopheles gambiae recombinant AChE1 expressed in baculovirus infected insect Sf9 cells using acetylthiocholine iodide as substrate measured over 60 secs by Ellman assay. The method in brief:
(§2)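 Dose-response Ellman assay on recombinant enzyme in 0.1 M phosphate pH 7.4 with 0.2 mM DTNB and 1 mM acetylthiocholine iodide. At least eight inhibitor concentrations were used, up to 1 mM, diluted from 100 mM DMSO stocks. Run manually at 30 °C with A412 read over 60 s. Activity is relative to uninhibited wells. IC50 was obtained by non-linear log[inhibitor] fitting from 2 replicates.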

The nature of assay [4]: Inhibition of Aedes aegypti recombinant AChE1 expressed in baculovirus infected insect Sf9 cells using acetylthiocholine iodide as substrate measured over 60 secs by Ellman assay. In a few lines:
as §2

For assay [5], the target named is Acetylcholinesterase (Homo sapiens, UniProt P22303). The experiment in a line: Inhibition of human recombinant AChE using acetylthiocholine iodide as substrate measured over 60 secs by Ellman assay. The method in brief:
as §2

Assay [6] can be described thus: Selectivity ratio of IC50 for human recombinant AChE to IC50 for Anopheles gambiae recombinant AChE1.
The nature of assay [7]: Selectivity ratio of IC50 for human recombinant AChE to IC50 for Aedes aegypti recombinant AChE1.
Assay [8] addresses Acetylcholinesterase (Anopheles gambiae, UniProt Q869C3, G122S). The experiment in a line: Inhibition of Anopheles gambiae recombinant AChE1 G122S mutant using acetylthiocholine iodide as substrate by Ellman assay. In a few lines:
as §2

The target of assay [9] is T1, Acetylcholinesterase (Mus musculus, UniProt P21836).
T1 sequence (P21836 whole entry): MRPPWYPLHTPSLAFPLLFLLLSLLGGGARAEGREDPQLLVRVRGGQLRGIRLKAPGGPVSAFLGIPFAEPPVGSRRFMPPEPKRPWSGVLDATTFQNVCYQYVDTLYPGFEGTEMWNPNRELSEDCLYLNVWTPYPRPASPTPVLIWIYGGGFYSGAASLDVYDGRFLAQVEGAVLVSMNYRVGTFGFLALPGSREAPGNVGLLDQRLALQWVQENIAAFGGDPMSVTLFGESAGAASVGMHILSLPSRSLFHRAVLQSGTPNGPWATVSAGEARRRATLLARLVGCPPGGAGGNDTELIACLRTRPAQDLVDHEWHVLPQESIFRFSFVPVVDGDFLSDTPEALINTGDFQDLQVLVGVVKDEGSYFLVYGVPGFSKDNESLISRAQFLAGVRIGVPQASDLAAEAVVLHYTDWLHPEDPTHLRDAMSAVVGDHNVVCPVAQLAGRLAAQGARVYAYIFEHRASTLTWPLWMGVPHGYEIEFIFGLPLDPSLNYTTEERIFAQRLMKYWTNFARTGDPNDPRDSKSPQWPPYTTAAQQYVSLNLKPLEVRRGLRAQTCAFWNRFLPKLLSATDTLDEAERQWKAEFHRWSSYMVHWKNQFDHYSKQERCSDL
Put plainly: Inhibition of mouse recombinant AChE using acetylthiocholine iodide as substrate measured over 60 secs by Ellman assay.

Bounds are passed on as bounds.

As for `O=S(=O)(NCCSc1nnc(-c2ccco2)n1-c1ccccc1)c1ccccc1`, the inhibition (as a rule, the relative decrease from the control value, in per cent) in assay [1] amounted to 76%; in assay [2] it was 82%. Also, the IC50 (at Acetylcholinesterase [3]; in [4]; at Acetylcholinesterase [5]) was greater than 1000 µM each time.

Regarding `CCSc1nc2sc3c(c2c(=O)n1-c1ccccc1)CCN(Cc1ccccc1)C3`, the inhibition in [1] stood at 94%; in [2], 93%. The values for the IC50 (on Acetylcholinesterase [3]; in assay [4]; at Acetylcholinesterase [5]) were 8.3 µM, 8.8 µM and 5.1 µM, respectively. Besides, the Ratio IC50 in assay [6] and in assay [7] was 0.6 in each case.

As for `COc1ccc(CN2CC=C(c3ccc(F)cc3)CC2)cc1OCc1ccccc1`, the figures for the inhibition in assay [1] and in [2] were 86% and 90%, respectively. Besides, the IC50 (in general, the concentration at which inhibition is half-maximal) at Acetylcholinesterase [3] is greater than 100 µM; in [4] it was greater than 100 µM; on Acetylcholinesterase [5] it was greater than 200 µM.

As to `O=C(COc1ccc(Cl)cc1Cl)Nc1ccc(CN2CCCCC2)cc1`, the values for the inhibition in [1] and in assay [2] were 93% and 91%, respectively. Besides, the IC50 was 0.26 µM at Acetylcholinesterase [3], 0.44 µM in assay [4] and 1.2 µM on Acetylcholinesterase [8].

On to `O=C(COc1ccccc1)N1CCN(C2CCN(Cc3ccccc3)CC2)CC1`, for which the figures for the inhibition in assay [1] and in assay [2] were 24% and 18%, respectively. The values for the IC50 (at Acetylcholinesterase [3]; in assay [4]; at Acetylcholinesterase [5]) were 21 µM, 19 µM and 43 µM, respectively. Also, the Ratio IC50 in assay [6] and in assay [7] was 2 each time.

For `Fc1ccccc1COc1ccccc1CNCCN1CCOCC1`, the values for the inhibition in assay [1] and in assay [2] were 23% and 38%, respectively. Also, the IC50 (on Acetylcholinesterase [3]; in [4]; at Acetylcholinesterase [5]) was greater than 500 µM throughout.

With `c1ccc(COc2ccc(CN3CCc4ccccc4C3)cc2)cc1`, the values for the inhibition in assay [1] and in assay [2] were 41% and 80%, respectively. Besides, the IC50 on Acetylcholinesterase [3] is 2.9 µM; at Acetylcholinesterase [5], greater than 200 µM. The Ratio IC50 in assay [6] and in [7] was greater than 67 in each case.

As to `CCN1CCN(C2CCN(C(=O)COc3ccc(-c4ccccc4)cc3)CC2)CC1`, the inhibition in assay [1] came out at 92%; in assay [2], 76%. Moreover, the IC50 on Acetylcholinesterase [3] came out at 0.21 µM; in [4] it was 0.22 µM; on Acetylcholinesterase [5], 31 µM; at Acetylcholinesterase [9], 18 µM; at Acetylcholinesterase [8] it was 1.3 µM.

In the case of `CCOc1ccc(-n2c(SCc3nc(-c4ccccc4C)no3)nnc2-c2ccccc2)cc1`, the inhibition in [1] came out at 63%; in [2], 1%. Moreover, the IC50 (on Acetylcholinesterase [3]; in assay [4]; on Acetylcholinesterase [5]) was greater than 1000 µM each time.

`O=C(c1ccccc1F)N1CCN(C2CCN(Cc3ccccc3)CC2)CC1`: the inhibition in assay [1] is 32%; in assay [2], 33%. The IC50 on Acetylcholinesterase [3] was 17 µM; in [4], 12 µM; on Acetylcholinesterase [5], greater than 200 µM. Moreover, the Ratio IC50 in assay [6] and in [7] was greater than 12 throughout.

The values are drawn from ChEMBL document CHEMBL3861988, “Discovery of Selective Inhibitors Targeting Acetylcholinesterase 1 from Disease-Transmitting Mosquitoes” (J Med Chem, 2016).
